Calls of active or inactive are those of the source. The calls are words filed in the database; no cut-off is given here. *1 amine or outer side, *2 acyl side, *3 side chain or, on linkers, in order; H or OH if unused. Where a SMILES comes first, the peptide text is derived from it. Bridges are numbered along the chain shown (N, C = ends). [ ]: non-standard residue; d: D form. The star is where a group is joined. hTyr(3S-OH,4S-OH,3'-OSO3H) = N[C@H](C(=O)O)[C@H](O)[C@@H](O)c1ccc(O)c(OS(=O)(=O)O)c1; Orn(4R-OH,5R-OH) = O=C([C@H](C[C@@H](O)[C@@H](O)N[*:3])N[*:1])[*:2]; Pro(3S-OH,4S-Me) = C[C@H]1CN[C@H](C(=O)O)[C@H]1O; X1 = CCCCCOc1ccc(-c2cc(-c3ccc(C(=O)*)cc3)no2)cc1; Gln(3R-OH) = NC(=O)C[C@@H](O)[C@H](N)C(=O)O; Hyp = O=C(O)[C@@H]1C[C@@H](O)CN1
Assays:
Nakaseomyces glabratus [1] = test: Antifungal activity against Candida glabrata ATCC 90030 after 48 hrs by broth microdilution method in presence of 0.02% glucose; type: functional; settings: ATCC 90030, 48 h
Procedure, shortened: (§1)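 CLSI M27-A3 broth microdilution in RPMI 1640 (pH 7.0, 0.165 M MOPS) with glucose at 2%, 0.2%, 0.1%, 0.05% or 0.02%, or with 0.2% glycerol in place of glucose. Inoculum from 24-h SDA culture at 35°C, final 1 × 10^3 cells/ml. Incubated 48 h. MIC is the lowest concentration giving a prominent turbidity drop; OD600 also read against the growth control.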

Nakaseomyces glabratus [2] = test: Antifungal activity against Candida glabrata ATCC 90030 infected in ICR mouse assessed as fungal load in kidney at 0.25 mg/kg/day, sc for 8 days measured on day 8; settings: route subcutaneous
Nakaseomyces glabratus [3] = test: Antifungal activity against Candida glabrata ATCC 90030 after 48 hrs by broth microdilution method in presence of 0.2% glucose; type: functional; settings: ATCC 90030, 48 h; procedure, shortened: as §1
Nakaseomyces glabratus [4] = test: Antifungal activity against Candida glabrata ATCC 90030 infected in ICR mouse assessed as fungal load in kidney at 0.5 mg/kg/day, sc for 8 days measured on day 8; settings: route subcutaneous
Nakaseomyces glabratus [5] = test: Antifungal activity against Candida glabrata ATCC 90030 after 48 hrs by broth microdilution method in presence of 0.2% glycerol; type: functional; settings: ATCC 90030, 48 h; procedure, shortened: as §1
Nakaseomyces glabratus [6] = test: Antifungal activity against Candida glabrata ATCC 90030 after 48 hrs by broth microdilution method in presence of 2% glucose; type: functional; settings: ATCC 90030, 48 h; procedure, shortened: as §1
Nakaseomyces glabratus [7] = test: Antifungal activity against Candida glabrata ATCC 90030 infected in ICR mouse assessed as fungal load in kidney at 0.125 mg/kg/day, sc for 8 days measured on day 8; settings: route subcutaneous
Nakaseomyces glabratus [8] = test: Antifungal activity against Candida glabrata ATCC 90030 after 48 hrs by broth microdilution method in presence of 0.05% glucose; type: functional; settings: ATCC 90030, 48 h; procedure, shortened: as §1
Nakaseomyces glabratus [9] = test: Antifungal activity against Candida glabrata ATCC 90030 after 48 hrs by broth microdilution method in presence of 0.1% glucose; type: functional; settings: ATCC 90030, 48 h; procedure, shortened: as §1
Nakaseomyces glabratus [10] = test: Antifungal activity against Candida glabrata ATCC 90030 infected in ICR mouse assessed as fungal load in kidney at 0.1 mg/kg/day, sc for 8 days measured on day 8; type: functional; settings: route subcutaneous
Procedure, shortened: (§2)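 Four-week-old male SPF ICR mice (n=5/group) were made neutropenic with cyclophosphamide 200 mg/kg ip on day −3 and 100 mg/kg on day +1. They were infected iv (tail vein) with 7.68 × 10^6 CFU/mouse in saline. Dosing was sc once daily for 8 days from 2 h post-infection; controls got saline. Day-8 kidney homogenates were plated on SDA with 0.1 mg/ml imipenem, 35°C, 5 days. Result is log CFU/kidneys, Dunnett test versus control.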

Nakaseomyces glabratus [11] = test: Antifungal activity against Candida glabrata ATCC 90030 assessed as growth inhibition at 0.0039 to 0.125 ug/ml after 48 hrs; type: functional, organism-based
Procedure, shortened: (§3)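 Inhibition curve in CLSI M27-A3 microdilution: RPMI 1640 with 0.2% glucose, MOPS-buffered to pH 7.0, final inoculum 1 × 10^3 cells/ml. OD600 was read on a microplate spectrophotometer at 24 h and 48 h. Percent inhibition was calculated relative to the growth-control well.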

Nakaseomyces glabratus [12] = test: Antifungal activity against Candida glabrata ATCC 90030 assessed as growth inhibition at 0.0039 to 0.125 ug/ml after 24 hrs; type: functional, organism-based; procedure, shortened: as §3
Nakaseomyces glabratus [13] = test: Antifungal activity against Candida glabrata ATCC 90030 infected in ICR mouse assessed as fungal load in kidney at 0.025 mg/kg/day, sc for 8 days measured on day 8; type: functional; settings: route subcutaneous; procedure, shortened: as §2
Nakaseomyces glabratus [14] = test: Antifungal activity against Candida glabrata ATCC 90030 infected in ICR mouse assessed as fungal load in kidney at 0.05 mg/kg/day, sc for 8 days measured on day 8; type: functional; settings: route subcutaneous; procedure, shortened: as §2
Nakaseomyces glabratus [15] = test: Antifungal activity against Candida glabrata ATCC 90030 after 24 hrs by Almar blue assay in presence of 0.2% glucose; settings: ATCC 90030, 24 h
Nakaseomyces glabratus [16] = test: Antifungal activity against Candida glabrata ATCC 90030 after 24 hrs by broth microdilution method in presence of 2% glucose; type: functional; settings: ATCC 90030, 24 h
Nakaseomyces glabratus [17] = test: Antifungal activity against Candida glabrata ATCC 90030 after 24 hrs by broth microdilution method in presence of 0.1% glucose; type: functional; settings: ATCC 90030, 24 h
Nakaseomyces glabratus [18] = test: Antifungal activity against Candida glabrata ATCC 90030 after 24 hrs by broth microdilution method in presence of 0.02% glucose; type: functional; settings: ATCC 90030, 24 h
Nakaseomyces glabratus [19] = test: Antifungal activity against Candida glabrata ATCC 90030 after 24 hrs by broth microdilution method in presence of 0.2% glucose; type: functional; settings: ATCC 90030, 24 h
Nakaseomyces glabratus [20] = test: Antifungal activity against Candida glabrata ATCC 90030 after 48 hrs by Almar blue assay in presence of 0.2% glucosel; settings: ATCC 90030, 48 h
Nakaseomyces glabratus [21] = test: Antifungal activity against Candida glabrata ATCC 90030 after 24 hrs by broth microdilution method in presence of 0.05% glucose; type: functional; settings: ATCC 90030, 24 h
Nakaseomyces glabratus [22] = test: Antifungal activity against Candida glabrata ATCC 90030 infected in ICR mouse assessed as fungal load in kidney at 5 mg/kg/day, sc for 8 days measured on day 8; type: functional; settings: route subcutaneous
Procedure, shortened: (§4)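 Four-week-old male SPF ICR mice made neutropenic with cyclophosphamide ip, 200 mg/kg on day −3 and 100 mg/kg on day +1. Infected iv by tail vein with 7.68 × 10^6 CFU from an overnight SDA culture in saline. Dosed sc once daily for 8 days starting 2 h post-infection, 5 mice per group, saline controls. Kidneys harvested on day 8, homogenates plated on SDA with imipenem, 5 days at 35°C, log CFU counted, Dunnett test.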

Nakaseomyces glabratus [23] = test: Antifungal activity against Candida glabrata ATCC 90030 infected in ICR mouse assessed as fungal load in kidney at 10 mg/kg/day, sc for 8 days measured on […]; type: functional; settings: route subcutaneous
Nakaseomyces glabratus [24] = test: Antifungal activity against Candida glabrata ATCC 90030 infected in ICR mouse assessed as fungal load in kidney at 2.5 mg/kg/day, sc for 8 days measured on day 8; type: functional; settings: route subcutaneous; procedure, shortened: as §4

## C[C@@H]1[C@H](O)[C@@H](C)/C=C/C=C/C=C/C=C/C=C/C=C/C=C/[C@H](O[C@@H]2O[C@H](C)[C@@H](O)[C@H](N)[C@@H]2O)C[C@@H]2O[C@](O)(C[C@@H](O)C[C@@H](O)[C@H](O)CC[C@@H](O)C[C@@H](O)CC(=O)O[C@H]1C)C[C@H](O)[C@H]2C(=O)O [AMPHOTERICIN B]
Nakaseomyces glabratus [1]
  MIC: 2 µg/mL
Nakaseomyces glabratus [2]
  log10cfu: 4.53
Nakaseomyces glabratus [3]
  MIC: 2 µg/mL
Nakaseomyces glabratus [4]
  log10cfu: 2.93
Nakaseomyces glabratus [5]
  MIC: 1 µg/mL
Nakaseomyces glabratus [6]
  MIC: 2 µg/mL
Nakaseomyces glabratus [7]
  log10cfu: 4.61
Nakaseomyces glabratus [8]
  MIC: 2 µg/mL
Nakaseomyces glabratus [9]
  MIC: 2 µg/mL

## N=C(N)c1ccc(OCCCC2CCN(CCCOc3ccc(C(=N)N)cc3)CC2)cc1
Nakaseomyces glabratus [10]
  log10cfu: 3.86
Nakaseomyces glabratus [11]
  Activity: Active
Nakaseomyces glabratus [1]
  MIC: 0.001 µg/mL
Nakaseomyces glabratus [12]
  Activity: Active
Nakaseomyces glabratus [3]
  MIC: 0.0039 µg/mL
Nakaseomyces glabratus [13]
  log10cfu: 4.3
Nakaseomyces glabratus [5]
  MIC: 0.0005 µg/mL
Nakaseomyces glabratus [6]
  MIC: > 0.125 µg/mL
Nakaseomyces glabratus [14]
  log10cfu: 4
Nakaseomyces glabratus [8]
  MIC: 0.001 µg/mL
Nakaseomyces glabratus [9]
  MIC: 0.0039 µg/mL

## CCCCCOc1ccc(-c2cc(-c3ccc(C(=O)N[C@H]4C[C@@H](O)[C@@H](O)NC(=O)[C@@H]5[C@@H](O)[C@@H](C)CN5C(=O)[C@H]([C@H](O)CC(N)=O)NC(=O)[C@H]([C@H](O)[C@@H](O)c5ccc(O)c(OS(=O)(=O)O)c5)NC(=O)[C@@H]5C[C@@H](O)CN5C(=O)[C@H]([C@@H](C)O)NC4=O)cc3)no2)cc1 [MICAFUNGIN] (X1-[Orn(4R-OH,5R-OH)]T[Hyp][hTyr(3S-OH,4S-OH,3'-OSO3H)][Gln(3R-OH)][Pro(3S-OH,4S-Me)]; lactam 1-C)
Nakaseomyces glabratus [15]
  MIC: 0.0625 µg/mL
Nakaseomyces glabratus [16]
  MIC: 0.0625 µg/mL
Nakaseomyces glabratus [2]
  log10cfu: 5.21
Nakaseomyces glabratus [17]
  MIC: 0.0625 µg/mL
Nakaseomyces glabratus [18]
  MIC: 0.125 µg/mL
Nakaseomyces glabratus [19]
  MIC: 0.0625 µg/mL
Nakaseomyces glabratus [20]
  MIC: 0.0625 µg/mL
Nakaseomyces glabratus [4]
  log10cfu: 3.59
Nakaseomyces glabratus [5]
  MIC: 0.125 µg/mL
Nakaseomyces glabratus [7]
  log10cfu: 5.13
Nakaseomyces glabratus [21]
  MIC: 0.0625 µg/mL

## OC(Cn1cncn1)(Cn1cncn1)c1ccc(F)cc1F [FLUCONAZOLE]
Nakaseomyces glabratus [1]
  MIC: 4 µg/mL
Nakaseomyces glabratus [3]
  MIC: 8 µg/mL
Nakaseomyces glabratus [20]
  MIC: 16 µg/mL
Nakaseomyces glabratus [22]
  log10cfu: 5.33
Nakaseomyces glabratus [5]
  MIC: 4 µg/mL
Nakaseomyces glabratus [6]
  MIC: 16 µg/mL
Nakaseomyces glabratus [23]
  log10cfu: 4.62
Nakaseomyces glabratus [24]
  log10cfu: 4.96
Nakaseomyces glabratus [8]
  MIC: 8 µg/mL
Nakaseomyces glabratus [9]
  MIC: 8 µg/mL

Reference: ChEMBL document CHEMBL1649313, “T-2307 shows efficacy in a murine model of Candida glabrata infection despite in vitro trailing growth phenomena” (2010)
